In brackets after ≈: the same amount, converted by molar mass. Counter-ions that a name gives are not always drawn.
Legend:
Plasmodium falciparum = experiment: Antimalarial activity against multidrug-resistant Plasmodium falciparum K1 by micro culture radioisotope technique; assay type: functional, organism-based
Candida albicans = experiment: Antifungal activity against Candida albicans by colorimetric method; assay type: functional, organism-based
KB = experiment: Cytotoxicity against KB cells by colorimetric method; assay type: cell-based; details: Homo sapiens
Method in brief: (§1)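 KB and BC cells were tested by the colorimetric method of Skehan and co-workers, with ellipticine as the reference compound.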

[1] = test system: Mycobacterium tuberculosis; experiment: Antimycobacterial activity against Mycobacterium tuberculosis H37Ra by microplate Alamar Blue assay; assay type: functional
Method in brief: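 M. tuberculosis H37Ra grown in Middlebrook 7H9 broth; growth read colorimetrically with Alamar Blue in microplates and reported as MIC; isoniazid and kanamycin sulfate included as reference drugs.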

[2] = Cytotoxicity against BC cells by colorimetric method; assay type: cell-based; details: Homo sapiens; method in brief: as §1
[3] = molecular target: T1, Prostaglandin G/H synthase 2 (Homo sapiens, UniProt P35354); experiment: Inhibition of COX2 by radioimmunoassay method
T1 sequence (P35354 whole entry): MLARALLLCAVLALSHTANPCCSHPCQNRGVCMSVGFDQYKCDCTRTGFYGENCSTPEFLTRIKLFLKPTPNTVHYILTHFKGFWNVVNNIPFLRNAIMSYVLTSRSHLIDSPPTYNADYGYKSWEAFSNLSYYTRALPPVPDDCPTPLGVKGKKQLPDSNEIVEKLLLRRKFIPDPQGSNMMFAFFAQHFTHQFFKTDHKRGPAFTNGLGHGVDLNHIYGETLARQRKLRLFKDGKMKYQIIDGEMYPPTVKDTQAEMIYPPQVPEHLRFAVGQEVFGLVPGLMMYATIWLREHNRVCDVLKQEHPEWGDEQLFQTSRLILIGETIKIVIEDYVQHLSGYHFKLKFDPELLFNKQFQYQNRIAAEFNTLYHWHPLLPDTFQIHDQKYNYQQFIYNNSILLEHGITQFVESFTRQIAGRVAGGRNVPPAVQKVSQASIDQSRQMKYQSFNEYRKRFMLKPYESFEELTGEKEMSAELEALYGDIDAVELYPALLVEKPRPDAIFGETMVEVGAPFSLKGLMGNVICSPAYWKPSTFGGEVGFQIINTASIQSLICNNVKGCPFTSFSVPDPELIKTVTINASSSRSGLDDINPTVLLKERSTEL

[4] = molecular target: Prostaglandin G/H synthase 1 (Homo sapiens, UniProt P23219); experiment: Inhibition of COX1 by radioimmunoassay method
Prostaglandin G/H synthase 1, sequence (P23219 whole entry): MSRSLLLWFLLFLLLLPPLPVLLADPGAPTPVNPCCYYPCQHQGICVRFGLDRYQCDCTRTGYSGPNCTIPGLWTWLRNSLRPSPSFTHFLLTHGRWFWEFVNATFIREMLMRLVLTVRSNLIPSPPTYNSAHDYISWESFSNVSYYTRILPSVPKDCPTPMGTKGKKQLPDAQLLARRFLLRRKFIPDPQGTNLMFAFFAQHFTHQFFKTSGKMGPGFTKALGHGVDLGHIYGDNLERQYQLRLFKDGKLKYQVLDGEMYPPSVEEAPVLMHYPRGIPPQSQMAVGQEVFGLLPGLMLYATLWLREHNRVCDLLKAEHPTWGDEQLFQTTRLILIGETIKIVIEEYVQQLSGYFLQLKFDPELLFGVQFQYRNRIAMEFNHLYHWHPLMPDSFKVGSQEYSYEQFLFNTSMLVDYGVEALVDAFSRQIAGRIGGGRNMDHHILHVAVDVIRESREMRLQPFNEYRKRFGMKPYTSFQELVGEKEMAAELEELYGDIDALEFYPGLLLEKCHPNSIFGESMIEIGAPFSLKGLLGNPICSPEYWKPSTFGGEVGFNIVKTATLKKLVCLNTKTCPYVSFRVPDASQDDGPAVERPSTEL

| Compound | IC50 (Plasmodium falciparum) | IC50 (Candida albicans) | IC50 (KB) | MIC [1] | IC50 [2] | IC50 [3] | IC50 [4] |
| --- | --- | --- | --- | --- | --- | --- | --- |
| Cc1c(O)cc2c(c1O)C(=O)C[C@@H](c1ccccc1)O2 | > 74 µM | > 185 µM | > 74 µM | > 741 µM | > 74 µM |  |  |
| COc1cc(CCc2ccccc2O)cc(OC)c1 | > 77.5 µM | 49.6 µM | > 77.5 µM | 194 µM (≈ 50 µg/mL) | > 77.5 µM |  |  |
| COc1cc(CCc2ccccc2O)c(O)c(OC)c1 | > 72.9 µM | > 182 µM | > 72.9 µM | 91.2 µM (≈ 25 µg/mL) | > 72.9 µM |  |  |
| COc1cc(O)cc(CCc2ccccc2)c1 | > 87.7 µM | 68.4 µM | 51.7 µM | 219 µM (≈ 50 µg/mL) | 72.3 µM |  |  |
| C[C@@H]1[C@H](O)[C@@H](C)/C=C/C=C/C=C/C=C/C=C/C=C/C=C/[C@H](O[C@@H]2O[C@H](C)[C@@H](O)[C@H](N)[C@@H]2O)C[C@@H]2O[C@](O)(C[C@@H](O)C[C@@H](O)[C@H](O)CC[C@@H](O)C[C@@H](O)CC(=O)O[C@H]1C)C[C@H](O)[C@H]2C(=O)O [AMPHOTERICIN B] |  | 0.04 µM |  |  |  |  |  |
| C[C@H]1[C@@H](O)O[C@@H]2O[C@@]3(C)CC[C@H]4[C@H](C)CC[C@@H]1[C@@]24OO3 [ARTENIMOL] | 0.0042 µM |  |  |  |  |  |  |
| COc1cc(O)cc(CCc2ccccc2O)c1 [BATATASIN IV] | > 81.8 µM | > 205 µM | > 81.8 µM | 205 µM (≈ 50 µg/mL) | > 81.8 µM | > 40.9 µM | > 40.9 µM |
| COc1cc(OC)c(O)c([C@@H]2Cc3ccccc3O2)c1 [BAUHIBENZOFURIN A] | > 73.5 µM | 130 µM | > 73.5 µM | 368 µM (≈ 100 µg/mL) | > 73.5 µM |  |  |
| COc1cc(CCc2ccccc2O)cc(O)c1C [BAUHINOL E] | > 77.5 µM | > 194 µM | > 77.5 µM | 194 µM (≈ 50 µg/mL) | > 77.5 µM |  |  |
| COc1cc2c(c(O)c1C)Oc1cccc(O)c1CC2 [BAUHINOXEPIN C] | > 73.5 µM | 79.4 µM | 44.8 µM | 184 µM (≈ 50 µg/mL) | 32.3 µM |  |  |
| COc1c(C)c(O)cc2c1Oc1cccc(O)c1CC2 [BAUHINOXEPIN D] | > 73.5 µM | > 184 µM | 41.5 µM | 184 µM (≈ 50 µg/mL) | 45.5 µM |  |  |
| COc1c(C)c(OC)c2c(c1O)CCc1c(O)cccc1O2 [BAUHINOXEPIN E] | > 66.2 µM | > 166 µM | > 66.2 µM | 331 µM (≈ 100 µg/mL) | > 66.2 µM | > 33.1 µM | > 33.1 µM |
| COc1c(O)c(C)c(OC)c2c1CCc1c(O)cccc1O2 [BAUHINOXEPIN F] | > 66.2 µM | 77.8 µM | 29.4 µM | 662 µM (≈ 200 µg/mL) | 27.4 µM | 6.9 µM | > 33.1 µM |
| COc1c(C)c(O)cc2c1Oc1ccccc1C(O)C2 (configuration not stated) [BAUHINOXEPIN G] | > 73.5 µM | > 184 µM | > 73.5 µM | 91.9 µM (≈ 25 µg/mL) | > 73.5 µM |  |  |
| COC1=C(C)C(=O)C2=C(CCc3c(O)cccc3O2)C1=O [BAUHINOXEPIN H] |  | > 175 µM | 15.7 µM | 87.4 µM (≈ 25 µg/mL) | 11.5 µM | > 34.9 µM | > 34.9 µM |
| COC1=C(C)C(=O)C2=C(CCc3cc(O)ccc3O2)C1=O [BAUHINOXEPIN I] | 10.5 µM | > 175 µM | 38.8 µM | 175 µM (≈ 50 µg/mL) | 41.9 µM | 10.1 µM | > 34.9 µM |
| COC1=CC(=O)C2=C(CCc3ccccc3O2)C1=O [BAUHINOXEPIN J] | 5.8 µM | > 195 µM | 10.5 µM | 24.4 µM (≈ 6.25 µg/mL) | 12.1 µM |  |  |
| Cc1c(O)c(C)c2c(c1O)C(=O)C[C@@H](c1ccccc1)O2 [DEMETHOXYMATTEUCINOL] | 9.5 µM | > 176 µM | > 70.4 µM | > 704 µM | > 70.4 µM |  |  |
| Oc1cc(O)cc(CCc2ccccc2)c1 [DIHYDROPINOSYLVIN] | > 93.4 µM | > 234 µM | > 93.4 µM | 117 µM (≈ 25 µg/mL) | > 93.4 µM | > 46.7 µM | > 46.7 µM |
| Cc1c2ccncc2c(C)c2c1[nH]c1ccccc12 [ELLIPTECINE] |  |  | 5.3 µM |  | 6.1 µM |  |  |
| NNC(=O)c1ccncc1 [ISONIAZID] |  |  |  | 0.29 µM (≈ 0.0398 µg/mL) |  |  |  |
| NC[C@H]1O[C@H](O[C@H]2[C@H](O)[C@@H](O[C@H]3O[C@H](CO)[C@@H](O)[C@H](N)[C@H]3O)[C@H](N)C[C@@H]2N)[C@H](O)[C@@H](O)[C@@H]1O [KANAMYCIN SULFATE] |  |  |  | 3.43 µM |  |  |  |

— ChEMBL document CHEMBL1139892 (J Nat Prod, 2007)
